# Experimental data taken from PMC3475189 (Environmental science & technology, 2012).
# Legend:
# [1] = Tissue levels of PCB 95 and OH-PCB metabolites by GC-ECD; type: in vivo, female C57Bl/6 mice; conditions: for levels in adipose and brain samples: detection limits 11 to 16 ng/g tissue; for concentration at 24 h: female, C57Bl/6, mouse, brain
# [2] = Enantiomeric fractions in tissues by enantioselective GC; type: in vivo, female C57Bl/6 mice
# In short: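 Extracts of blood, brain, liver and adipose came from mice given 0.1, 1.0 or 6.0 mg/kg/day orally in peanut butter for 39 days and sacrificed 24 h after the last dose. Enantioselective GC-ECD used Chirasil Dex, BGB-172 or ChiralDex B-DM columns: 35 to 140 °C held 420 min, then 200 °C; injector and detector 250 °C; helium 3 mL/min. EF = A1/(A1+A2), E1 being the first-eluting atropisomer; mean ± SD.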
# General toxicity = type: in vivo, female C57Bl/6 mice; conditions: 0.1, 1 or 6 mg/kg b.w./day oral for 39 days, any dose level
# In short: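 Seven-week-old female C57Bl/6 mice, housed singly on a 12 h reverse light cycle, were acclimated 7 days. They then took the test compound in peanut butter daily at 0.1, 1.0 or 6.0 mg/kg/day for 39 days, with the amount adjusted to daily body weight; vehicle controls received peanut butter only. Body weights were recorded daily and analysed by two-way repeated measures ANOVA.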
# CYP1A2 mRNA = assay: Hepatic CYP1A2 mRNA level by qPCR; type: in vivo, female C57Bl/6 mice; conditions: liver, 39 days oral
# CYP3A11 mRNA = assay: Hepatic CYP3A11 mRNA level by qPCR; type: in vivo, female C57Bl/6 mice; conditions: liver, high dose 6 mg/kg b.w./day, 39 days oral
# CYP2B10 mRNA = assay: Hepatic CYP2B10 mRNA level by qPCR; type: in vivo, female C57Bl/6 mice; conditions: liver, low dose 0.1 mg/kg b.w./day, 39 days oral
# CYP2S1 mRNA = assay: Hepatic CYP2S1 mRNA level by qPCR; type: in vivo, female C57Bl/6 mice; conditions: liver, all doses, 39 days oral
# [3] = test system: P450 mRNA (CYP1A2, CYP3A11, CYP2B10, CYP2S1); assay: Brain P450 mRNA levels by qPCR; type: in vivo, female C57Bl/6 mice; conditions: 39 days oral
# [4] = cited from earlier work
structure (smiles),measurement,setting,value
"COc1c(Cl)cc(Cl)c(-c2cc(Cl)ccc2Cl)c1Cl [3-103, 3 Methoxy 2,2′,4,5′,6-pentachlorobiphenyl]",levels in adipose and brain samples,[1],below their respective detection limits
"COc1c(Cl)c(Cl)c(-c2cc(Cl)ccc2Cl)c(Cl)c1OC [4,5-95, 4,5-dimethoxy-2,2′,3,5′,6-pentachlorobiphenyl]",levels in adipose and brain samples,[1],below their respective detection limits
"Oc1cc(Cl)c(Cl)c(-c2cc(Cl)ccc2Cl)c1Cl [5-95, 2,2′,3,5′,6-pentachlorobiphenyl-5-ol]",levels in adipose and brain samples,[1],below their respective detection limits
same,enriched atropisomer,"[2]; liver, high dose treatment group",E1-5-95 was enriched
same,enantiomeric enrichment,"[2]; liver, medium dose treatment group",no consistent enantiomeric enrichment
"Clc1ccc(Cl)c(-c2c(Cl)ccc(Cl)c2Cl)c1 [PCB 95, 2,2′,3,5′,6-pentachlorobiphenyl]","effect on final body weight, growth rate or other signs of general toxicity",General toxicity,no effect
same,CYP1A2 transcript levels relative to control,CYP1A2 mRNA; high dose 6 mg/kg b.w./day,not changed
same,induction of CYP1A2 mRNA compared to control,CYP1A2 mRNA; low dose 0.1 mg/kg b.w./day,1.9 fold
same,hepatic CYP3A11 levels compared to control,CYP3A11 mRNA,no change
same,CYP2B10 mRNA levels compared to control,CYP2B10 mRNA,no change
same,hepatic CYP2S1 mRNA levels,CYP2S1 mRNA,not affected
same,brain P450 mRNA levels,[3],not affected
same,concentration at 24 h,"[1]; oral, 6 mg/kg/day",360 ng/g
same,concentration at 24 h,[1]; po,37 to 360 ng/g
same,increase in adipose levels of PCB 95,[1]; low to medium dose (10-fold increase in dose),10 fold
same,average EF value across treatment groups,"[2]; adipose, EF = A1/(A1+A2)",≈ 0.19
same,enriched atropisomer,"[2]; blood, brain, liver and adipose, all three treatment groups",E2-PCB 95 was enriched
same,average EF across treatment groups,"[2]; liver and blood, EF = A1/(A1+A2)",approximately 0.10
"Oc1cc(Cl)c(-c2cc(Cl)ccc2Cl)c(Cl)c1Cl [4-95, 2,2′,3,5′,6-pentachlorobiphenyl-4-ol]",levels in adipose and brain samples,[1],below their respective detection limits
same,level in liver,"[1]; liver, low dose treatment group",below the detection limit
"Oc1c(Cl)cc(-c2ccc(Cl)c(Cl)c2)c(Cl)c1Cl [4-107, 2,3,3′,4′,5-pentachlorobiphenyl-4-ol]",level in fetal brains,[4]; fetal brain after oral administration of 4-107 to pregnant Wistar rats,~ 1 μg/g tissue
same,level in post-weanling rats,[4]; post-weanling rats,below detection
